This is an account of results in ChEMBL document CHEMBL4184296, “Novel inhibitors of Staphylococcus aureus RnpA that synergize with mupirocin” (Bioorg Med Chem Lett, 2018).

The target of data set [1] is T1, Ribonuclease P protein component (Staphylococcus aureus, UniProt P0A0H5).
T1 sequence (P0A0H5 whole entry): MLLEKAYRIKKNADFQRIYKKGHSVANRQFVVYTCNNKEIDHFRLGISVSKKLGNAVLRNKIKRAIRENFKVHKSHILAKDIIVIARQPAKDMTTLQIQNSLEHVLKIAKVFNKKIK
Description: Inhibition of Staphylococcus aureus RnpA-mediated mRNA degradation after 15 to 30 mins by ethidium bromide staining based agarose gel electrophoresis. In outline: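 Recombinant S. aureus RnpA (≥97% purity) tested for inhibition of in vitro mRNA degradation.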

A short description of data set [2]: Inhibition of Staphylococcus aureus RnpA/RnpB-mediated tRNA cleavage after 15 mins by ethidium bromide staining based polyacrylamide gel electrophoresis. The gist of the method: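 RNase P reconstituted from equimolar S. aureus RnpA and rnpB; inhibition of in vitro tRNA maturation (cleavage) measured.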
The test system of data set [3] is Staphylococcus aureus. Nature of the data set: Antibacterial activity against Staphylococcus aureus UAMS-1 after 18 hrs by Mueller-Hinton broth analysis. The settings on record: UAMS-1, 18 h. It counts as functional. In outline:
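S. aureus UAMS-1, a methicillin-sensitive osteomyelitis clinical isolate, tested by CLSI broth method in 96-well format. MIC taken as the lowest compound concentration with no visible growth.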

In a further data set the test system is HepG2. Description: Cytotoxicity against human HepG2 cells assessed as reduction in cell viability after 24 hrs by MTT assay. Type of data set: cell-based. The settings on record: hepg2, 24 h. The gist of the method: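 Human HepG2 hepatocytes; overt cytotoxicity measured by MTT method. Value reported as the lowest concentration causing cytotoxicity.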
The test system of data set [4] is Staphylococcus aureus. Nature of the data set: Potentiation of mupirocin-induced antibacterial activity against Staphylococcus aureus UAMS-1 assessed as fractional inhibitory concentration index at 4 ug/ml by checkerboard assay. Type of data set: functional. The gist of the method: (§1)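 Checkerboard assay: wells seeded with 1 × 10^5 CFU ml-1 S. aureus UAMS-1. Test compound in 2-fold steps (0, 0.5, 1, 2, 4, 8, 16, 32 µg/mL) crossed with mupirocin (0, 0.03125, 0.0625, 0.125 µg/mL). Plates incubated 18 h at 37 °C, then growth read. FICI = (MIC compound combined / MIC alone) + (MIC mupirocin combined / MIC mupirocin alone).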

In data set [5] the test system is Staphylococcus aureus. Nature of the data set: Potentiation of mupirocin-induced antibacterial activity against Staphylococcus aureus UAMS-1 assessed as mupirocin MIC at 8 ug/ml by checkerboard assay (reference value: 0.125 microg/ml). It counts as functional. In outline:
as §1

Data set [6] deals with Staphylococcus aureus. Nature of the data set: Potentiation of mupirocin-induced antibacterial activity against Staphylococcus aureus UAMS-1 assessed as fractional inhibitory concentration index at 0.5 ug/ml by checkerboard assay. Type of data set: functional. In outline: as §1
The subject of data set [7] is Staphylococcus aureus. Nature of the data set: Potentiation of mupirocin-induced antibacterial activity against Staphylococcus aureus UAMS-1 assessed as fractional inhibitory concentration index at 8 ug/ml by checkerboard assay. It counts as functional. The gist of the method: as §1
Data set [8] deals with Staphylococcus aureus. Nature of the data set: Potentiation of mupirocin-induced antibacterial activity against Staphylococcus aureus UAMS-1 assessed as fractional inhibitory concentration index at 16 ug/ml by checkerboard assay. Type of data set: functional. In outline: as §1
Data set [9] concerns Staphylococcus aureus. Nature of the data set: Potentiation of mupirocin-induced antibacterial activity against Staphylococcus aureus UAMS-1 assessed as mupirocin MIC at 4 ug/ml by checkerboard assay (reference value: 0.125 microg/ml). It counts as functional. In outline:
as §1

For data set [10], the system named is Staphylococcus aureus. Nature of the data set: Potentiation of mupirocin-induced antibacterial activity against Staphylococcus aureus UAMS-1 assessed as mupirocin MIC at 2 ug/ml by checkerboard assay (reference value: 0.125 microg/ml). Type of data set: functional. The gist of the method:
as §1

Data set [11] has as its system Staphylococcus aureus. Description: Potentiation of mupirocin-induced antibacterial activity against Staphylococcus aureus UAMS-1 assessed as mupirocin MIC at 1 ug/ml by checkerboard assay (reference value: 0.125 microg/ml). Type of data set: functional. The gist of the method: as §1
In data set [12] the test system is Staphylococcus aureus. Description: Potentiation of mupirocin-induced antibacterial activity against Staphylococcus aureus UAMS-1 assessed as fractional inhibitory concentration index at 1 ug/ml by checkerboard assay. Type of data set: functional. In outline: as §1

Values after ≈ are worked out from the molar mass of the structure shown.

Turning to `CC(C)c1ccc(OCC(=O)NNC(=S)NC(=O)c2ccc(-c3ccccc3)o2)cc1`, the IC50 in data set [1] worked out at 40 µM; in data set [2] it was 50 µM. This compound also returned an MIC against Staphylococcus aureus [3] of 64 µg/mL (≈ 146 µM). The MTC with HepG2 was found to be 64 µg/mL.
For the compound `CC(C)c1ccc(OCC(=O)NNC(=S)NC(=O)c2cc3ccccc3o2)cc1`, in data set [2], the IC50 amounted to 1 µM. Besides, the MIC in the data set on Staphylococcus aureus [3] was determined as 32 µg/mL (≈ 77.8 µM); in the data set on Staphylococcus aureus [5], 0.0312 µg/mL. For the same compound, the MTC in the data set with HepG2 is > 128 µg/mL. Besides, the figures for the fractional inhibitory concentration index (FICI) with Staphylococcus aureus [4] and in the data set with Staphylococcus aureus [6] were 0.25 and 0.508, respectively.
As to `Cc1cc(/C=C(/C#N)C(=O)Nc2cccc(Br)c2)c(C)n1-c1ccc(C(=O)O)cc1`, the IC50 in data set [1] was found to be 100 µM; in data set [2] it was 175 µM. Moreover, inhibition of growth in the data set with Staphylococcus aureus [3] (MIC) required 32 µg/mL (≈ 68.9 µM). Besides, the MTC in the data set on HepG2 is 25 µg/mL.
`CC(C)c1ccc(OCC(=O)NNC(=S)NC(=O)Cc2ccco2)cc1` displayed an IC50 in data set [1] of 25 µM. For the same compound, the MTC in the data set on HepG2 came out at 32 µg/mL.
`CC(C)c1ccc(OCC(=O)NNC(=S)NC(=O)c2cc3cc(F)ccc3[nH]2)cc1`: the IC50 in data set [1] and in data set [2] was < 50 µM each time. Also, in the data set on HepG2, the MTC was found to be 256 µg/mL.
For `CC(C)c1ccc(OCC(=O)NNC(=S)NC(=O)c2ccccc2)cc1`, the IC50 was > 500 µM in data set [1] and 350 µM in data set [2]. The lowest concentration to inhibit growth with Staphylococcus aureus [3] (MIC) was 64 µg/mL (≈ 172 µM). The MTC in the data set on HepG2 amounted to 512 µg/mL.
As to `CC(C)c1ccc(OCC(=O)NNC(=S)NC(=O)c2cc3ccccc3s2)cc1`, in data set [2], the IC50 came out at 100 µM. Besides, the MTC in the data set with HepG2 worked out at 512 µg/mL.
As for `CC(C)c1ccc(OCC(=O)NNC(=S)NC(=O)c2cccs2)cc1`, the IC50 in [1] amounted to 250 µM; in [2], 25 µM. Moreover, the minimal inhibitory concentration (MIC) in the data set on Staphylococcus aureus [3] worked out at 64 µg/mL (≈ 170 µM). The MTC in the data set with HepG2 was > 256 µg/mL.
In data set [2], `CC(C)c1ccc(OCC(=O)NNC(=S)NC(=O)c2cc3ccccc3n2C)cc1` had an IC50 of 50 µM. The MTC with HepG2 is > 256 µg/mL.
`CC(C)c1ccc(OCC(=O)NNC(=S)NC(=O)c2ccccn2)cc1` registered a half-inhibitory concentration (IC50) in data set [2] of 1 µM. Moreover, the MTC in the data set on HepG2 is > 128 µg/mL. Moreover, the MIC in the data set on Staphylococcus aureus [5] turned out to be 0.0625 µg/mL. Also, the entries for the “fractional inhibitory concentration index (FICI)” value in the data set with Staphylococcus aureus [7], in the data set on Staphylococcus aureus [6] and in the data set with Staphylococcus aureus [8] were 0.5, 0.516 and 0.625, respectively.
As to `Cc1ccc(C(=O)NC(=S)NNC(=O)COc2ccc(C(C)C)cc2)o1`, it took 105 µM to reach half-maximal inhibition in data set [2] (IC50). Moreover, the MTC with HepG2 was > 128 µg/mL. Besides, the “fractional inhibitory concentration index (FICI)” value in the data set on Staphylococcus aureus [4] is on record as 0.5; in the data set with Staphylococcus aureus [6], 0.53. The MIC in the data set with Staphylococcus aureus [9] was found to be 0.0312 µg/mL.
As to `CC(C)c1ccc(OCC(=O)NNC(=S)NC(=O)c2ccc(Br)o2)cc1`, the IC50 in [2] was found to be 40 µM. The MTC with HepG2 is > 128 µg/mL. Further, the MIC in the data set with Staphylococcus aureus [10] stood at 0.0625 µg/mL. Further, the “fractional inhibitory concentration index (FICI)” value turned out to be 0.375 with Staphylococcus aureus [7] and 0.516 with Staphylococcus aureus [6].
The compound `Cc1ccoc1C(=O)NC(=S)NNC(=O)COc1ccc(C(C)C)cc1` yielded an IC50 in data set [2] of 150 µM. Further, the MTC with HepG2 is > 128 µg/mL.
The corresponding values for `CC(C)c1ccc(OCC(=O)NNC(=S)NC(=O)c2cc3cc(Cl)ccc3[nH]2)cc1` are 100 µM and 256 µg/mL.
The like results for `CC(C)c1ccc(OCC(=O)NNC(=S)NC(=O)c2ccno2)cc1` were, in that order, > 500 µM and > 128 µg/mL.
On to `CC(C)c1ccc(OCC(=O)NNC(=S)NC(=O)c2nc3ccccc3[nH]2)cc1`, for which 90 µM corresponded to half-maximal inhibition in [2] (IC50). Also, the MTC in the data set on HepG2 was determined as 512 µg/mL.
Take `CC(C)c1ccc(OCC(=O)NNC(=S)NC(=O)c2cc3ccccc3[nH]2)cc1`: the IC50 in data set [2] came to 0.5 µM. For the same compound, the MTC in the data set with HepG2 is > 256 µg/mL. Moreover, the MIC in the data set on Staphylococcus aureus [11] came out at 0.0625 µg/mL. Besides, in the data set on Staphylococcus aureus [12], the “fractional inhibitory concentration index (FICI)” value amounted to 0.56.
For `CC(C)c1ccc(OCC(=O)NNC(=S)NC(=O)c2ccncc2)cc1`, the IC50 in data set [2] amounted to 150 µM. Further, the MTC with HepG2 was > 512 µg/mL.
As to `CC(C)c1ccc(OCC(=O)NNC(=S)NC(=O)c2cnco2)cc1`, half-maximal inhibition in data set [2] (IC50) was put at 50 µM. Further, in the data set on HepG2, the MTC worked out at 64 µg/mL.
In [2], `CC(C)c1ccc(OCC(=O)NNC(=S)NC(=O)c2ccco2)cc1` displayed an IC50 of 140 µM. Further, the minimal inhibitory concentration (MIC) in the data set on Staphylococcus aureus [3] is 16 µg/mL (≈ 44.3 µM); in the data set with Staphylococcus aureus [9], 0.0625 µg/mL. For the same compound, the MTC in the data set with HepG2 is > 128 µg/mL. The “fractional inhibitory concentration index (FICI)” value in the data set with Staphylococcus aureus [4] was 0.49.
In the case of `COc1ccc2[nH]c(C(=O)NC(=S)NNC(=O)COc3ccc(C(C)C)cc3)cc2c1`, the MTC in the data set on HepG2 turned out to be 32 µg/mL.
Regarding `CC(C)c1ccc(OCC(=O)NNC(=S)NC(=O)c2cc3ccc(Cl)cc3[nH]2)cc1`, the IC50 in data set [2] was < 50 µM. The MTC in the data set with HepG2 was determined as 32 µg/mL.
With `CC(C)c1ccc(OCC(=O)NNC(=S)NC(=O)c2coc3ccccc23)cc1`, the IC50 is > 250 µM in [1] and 25 µM in [2]. Besides, the MIC with Staphylococcus aureus [3] turned out to be 128 µg/mL (≈ 311 µM). Besides, the MTC in the data set with HepG2 was 128 µg/mL.
Regarding `CC(C)c1ccc(OCC(=O)NNC(=S)NC(=O)c2ccoc2)cc1`, the results for the IC50 in data set [1] and in data set [2] were 250 µM and 150 µM, respectively. Also, in the data set on HepG2, the MTC was 16 µg/mL.
Compound `CC(C)c1ccc(OCC(=O)NNC(=S)NC(=O)/C=C/c2ccco2)cc1` came in with an IC50 in data set [2] of 32 µM. Besides, the MTC with HepG2 was > 256 µg/mL.
The corresponding values for `CC(C)c1ccc(OCC(=O)NNC(=S)NC(=O)c2cccnc2)cc1` are 160 µM and > 256 µg/mL.
In data set [2], `CC(C)c1ccc(OCC(=O)NNC(=S)NC(=O)/C=C/c2cc3ccccc3o2)cc1` registered an IC50 of 26 µM. In the data set on Staphylococcus aureus [3], the MIC is > 256 µg/mL. In addition, the MTC in the data set on HepG2 came out at 256 µg/mL.
Turning to `CC(C)c1ccc(OCC(=O)NNC(=S)NC(=O)c2c[nH]c3ccccc23)cc1`, the IC50 in [2] was 90 µM. Further, the MTC in the data set with HepG2 is > 128 µg/mL. For the same compound, in the data set with Staphylococcus aureus [5], the MIC amounted to 0.0625 µg/mL. Further, the “fractional inhibitory concentration index (FICI)” value in the data set on Staphylococcus aureus [7] was determined as 0.5.
`COc1ccc2cc(C(=O)NC(=S)NNC(=O)COc3ccc(C(C)C)cc3)[nH]c2c1` gave an IC50 in data set [1] of 50 µM. Moreover, in the data set with Staphylococcus aureus [3], the minimal inhibitory concentration (MIC) is > 256 µg/mL. In addition, in the data set with HepG2, the MTC was > 512 µg/mL.
`CC(C)c1ccc(OCC(=O)NNC(=S)NC(=O)c2ccc[nH]2)cc1`: the values for the IC50 in [1] and in data set [2] were > 250 µM and 25 µM, respectively. In the data set with Staphylococcus aureus [3], the MIC came to 16 µg/mL (≈ 44.4 µM). Also, the MTC in the data set on HepG2 was 16 µg/mL.
Consider `CC(C)c1ccc(OCC(=O)NNC(=S)NC(=O)c2ccsc2)cc1`, for which, in [2], half-maximal inhibition (IC50) was put at 395 µM. In addition, the MTC in the data set on HepG2 is > 256 µg/mL.
